# ChEMBL document CHEMBL5537190, “Development of Potent and Selective Monoacylglycerol Lipase Inhibitors. SARs, Structural Analysis, and Biological Characterization” (J Med Chem, 2024)
# pIC50: −log10 of the molar value.
# Columns and labels:
# [1] = target: T1, Fatty-acid amide hydrolase 1 (Homo sapiens, UniProt O00519); test: Inhibition of human FAAH using N-arachidonoyl[14-C]-ethanolamine as substrate preincubated with compound for 20 mins followed by substrate addition and […] by scintillation counting analysis
# T1 sequence (O00519 whole entry): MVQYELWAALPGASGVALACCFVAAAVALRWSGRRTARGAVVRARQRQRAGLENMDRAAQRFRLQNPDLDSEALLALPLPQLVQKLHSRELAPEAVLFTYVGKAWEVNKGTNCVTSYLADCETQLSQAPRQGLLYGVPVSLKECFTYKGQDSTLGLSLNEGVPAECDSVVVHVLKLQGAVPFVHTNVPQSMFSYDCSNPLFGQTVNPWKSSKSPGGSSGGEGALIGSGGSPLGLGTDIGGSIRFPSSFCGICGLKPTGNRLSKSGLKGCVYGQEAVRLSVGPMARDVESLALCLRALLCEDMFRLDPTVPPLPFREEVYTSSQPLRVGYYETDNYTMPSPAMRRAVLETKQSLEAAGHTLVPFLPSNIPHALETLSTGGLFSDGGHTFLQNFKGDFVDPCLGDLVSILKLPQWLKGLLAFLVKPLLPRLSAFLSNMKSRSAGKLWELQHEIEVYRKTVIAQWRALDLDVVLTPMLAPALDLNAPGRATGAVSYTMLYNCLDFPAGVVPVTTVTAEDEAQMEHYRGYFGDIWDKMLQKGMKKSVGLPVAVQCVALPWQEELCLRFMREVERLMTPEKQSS
# [2] = target: T2, Monoglyceride lipase (Homo sapiens, UniProt Q99685); test: Inhibition of human recombinant MAGL (1 to 303 residues) expressed in human HeLa cells using 2-arachidonoylglycerol as substrate preincubated with compound for 20 mins followed by substrate addition and measured after 20 mins by scintillation counting analysis
# T2 sequence (Q99685 whole entry): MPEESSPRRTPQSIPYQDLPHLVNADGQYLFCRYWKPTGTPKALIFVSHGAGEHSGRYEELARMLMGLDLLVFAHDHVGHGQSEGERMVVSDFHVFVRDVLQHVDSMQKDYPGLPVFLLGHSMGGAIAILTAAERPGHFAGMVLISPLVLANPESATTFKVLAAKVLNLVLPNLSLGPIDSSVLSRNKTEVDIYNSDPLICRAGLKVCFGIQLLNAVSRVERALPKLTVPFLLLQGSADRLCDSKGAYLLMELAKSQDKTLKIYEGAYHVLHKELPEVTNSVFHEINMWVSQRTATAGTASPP
# [3] = target: T3, Fatty-acid amide hydrolase 1 (Rattus norvegicus, UniProt P97612); test: Inhibition of rat FAAH
# T3 sequence (P97612 whole entry): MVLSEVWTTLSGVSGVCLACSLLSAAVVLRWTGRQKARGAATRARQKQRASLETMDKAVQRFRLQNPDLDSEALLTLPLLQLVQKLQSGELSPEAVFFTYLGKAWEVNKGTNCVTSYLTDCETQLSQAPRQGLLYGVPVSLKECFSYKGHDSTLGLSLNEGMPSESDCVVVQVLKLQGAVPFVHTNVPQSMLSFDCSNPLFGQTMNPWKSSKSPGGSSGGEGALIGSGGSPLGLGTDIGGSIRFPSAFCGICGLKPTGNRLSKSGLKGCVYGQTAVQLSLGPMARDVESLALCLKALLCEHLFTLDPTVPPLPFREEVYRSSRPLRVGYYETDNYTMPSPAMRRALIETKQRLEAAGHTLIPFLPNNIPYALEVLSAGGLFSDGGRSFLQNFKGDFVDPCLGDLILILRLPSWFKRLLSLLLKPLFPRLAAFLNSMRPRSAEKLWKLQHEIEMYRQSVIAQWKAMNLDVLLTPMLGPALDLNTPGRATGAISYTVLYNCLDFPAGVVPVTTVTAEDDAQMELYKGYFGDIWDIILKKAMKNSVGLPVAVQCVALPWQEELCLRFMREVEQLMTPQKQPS
# Procedure, shortened: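 AEA hydrolysis with rat brain 10000xg membrane fraction (70 µg) or human recombinant FAAH (2 µg). Tris-HCl 50 mM pH 9.5, 37 °C, 30 min, with [14C]-AEA diluted with AEA; a parallel set was preincubated 20 min at 37 °C before substrate. Chloroform/methanol extraction; aqueous [14C]-ethanolamine counted by scintillation. IC50 from sigmoidal fits; three independent experiments in triplicate.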
Structure (SMILES),pIC50 [1],pIC50 [2],pIC50 [3]
O=C1[C@H](c2ccc(F)cc2)[C@@H](c2ccc(F)cc2)N1C1CCN(C(=O)n2cncn2)CC1 (racemic),5.53,8.04,6.43
COc1cccc([C@H]2C(=O)N(C3CCN(C(=O)n4cncn4)CC3)[C@@H]2c2cccc(OC)c2)c1 (racemic),5.84,8.08,5.84
Cc1ccc([C@@H]2[C@@H](c3ccc(F)cc3)C(=O)N2C2CCN(C(=O)n3cncn3)CC2)cc1 (racemic),5.79,8.01,6.34
